From ChEMBL document CHEMBL3608260 (Bioorg Med Chem Lett, 2015)
Non-standard residues stand in square brackets, D forms with d. Residues, ends and D or L forms follow the SMILES beside them. *: point of attachment. OBzl(3,5-(CF3)2) = FC(F)(F)c1cc(CO*)cc(C(F)(F)F)c1; Phe(4-Cl) = N[C@@H](Cc1ccc(Cl)cc1)C(=O)O; Phe(4-F) = N[C@@H](Cc1ccc(F)cc1)C(=O)O; Nle = CCCC[C@H](N)C(=O)O; βAla = NCCC(=O)O

Tests used:
[1] = target: Substance-P receptor (Cavia porcellus) (UniProt P30547); assay: Antagonist activity at NK1 receptor in guinea pig ileum assessed as inhibition of substance P-induced muscle contraction in presence of naloxone; format: tissue-based
Substance-P receptor (Cavia porcellus), sequence (P30547 whole entry): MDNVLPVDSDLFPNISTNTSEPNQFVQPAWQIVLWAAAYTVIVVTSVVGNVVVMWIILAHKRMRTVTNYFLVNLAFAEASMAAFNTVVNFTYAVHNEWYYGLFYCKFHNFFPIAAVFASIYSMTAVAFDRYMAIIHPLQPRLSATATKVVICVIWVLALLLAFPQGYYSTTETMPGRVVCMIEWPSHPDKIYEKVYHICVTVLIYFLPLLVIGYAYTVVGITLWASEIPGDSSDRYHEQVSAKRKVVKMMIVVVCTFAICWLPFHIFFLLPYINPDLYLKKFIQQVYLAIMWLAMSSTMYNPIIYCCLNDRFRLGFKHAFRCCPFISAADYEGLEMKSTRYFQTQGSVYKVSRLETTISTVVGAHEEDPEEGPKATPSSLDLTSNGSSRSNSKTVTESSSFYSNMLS

[2] = Selectivity ratio of Ki for rat mu opioid receptor to Ki for human delta opioid receptor
[3] = target: T1, Delta-type opioid receptor (Homo sapiens, UniProt P41143); assay: Agonist activity at human delta opioid receptor transfected in HN9.10 cells by [35S]GTPgammaS binding assay; format: functional, cell-based
T1 sequence (P41143 whole entry): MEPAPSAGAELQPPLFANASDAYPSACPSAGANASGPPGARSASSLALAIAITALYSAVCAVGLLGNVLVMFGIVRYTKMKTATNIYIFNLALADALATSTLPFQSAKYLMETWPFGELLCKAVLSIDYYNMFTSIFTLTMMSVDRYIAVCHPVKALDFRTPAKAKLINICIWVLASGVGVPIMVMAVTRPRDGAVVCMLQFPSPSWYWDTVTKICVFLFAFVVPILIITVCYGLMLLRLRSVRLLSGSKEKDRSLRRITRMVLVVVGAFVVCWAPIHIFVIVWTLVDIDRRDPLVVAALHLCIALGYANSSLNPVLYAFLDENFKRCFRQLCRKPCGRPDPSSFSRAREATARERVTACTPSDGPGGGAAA
Procedure, shortened: (§1)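 Membranes from transfected HN9.10 cells constitutively expressing human DOR or rat MOR. EC50 comes from non-linear regression of at least two independent experiments in duplicate. Emax = [Total bound − Basal]/[Basal − Non-specific] × 100.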

Mu-type opioid receptor [4] = target: Mu-type opioid receptor (Cavia porcellus, UniProt P97266); assay: Agonist activity at mu opioid receptor in guinea pig ileum assessed as inhibition of electrically-stimulated muscle contraction; format: tissue-based
Mu-type opioid receptor (Cavia porcellus, UniProt P97266), sequence (P97266 whole entry): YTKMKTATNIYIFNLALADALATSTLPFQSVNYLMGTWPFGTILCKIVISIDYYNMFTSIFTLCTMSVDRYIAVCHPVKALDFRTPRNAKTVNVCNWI
Procedure, shortened: (§2)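 Electrically stimulated isolated tissue (mouse vas deferens or guinea pig ileum).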

Substance-P receptor = Substance-P receptor (Rattus norvegicus, UniProt P14600); assay: Displacement of [3H]-substance P from rat NK1 receptor transfected in CHO cells; format: cell-based
Substance-P receptor, sequence (P14600 whole entry): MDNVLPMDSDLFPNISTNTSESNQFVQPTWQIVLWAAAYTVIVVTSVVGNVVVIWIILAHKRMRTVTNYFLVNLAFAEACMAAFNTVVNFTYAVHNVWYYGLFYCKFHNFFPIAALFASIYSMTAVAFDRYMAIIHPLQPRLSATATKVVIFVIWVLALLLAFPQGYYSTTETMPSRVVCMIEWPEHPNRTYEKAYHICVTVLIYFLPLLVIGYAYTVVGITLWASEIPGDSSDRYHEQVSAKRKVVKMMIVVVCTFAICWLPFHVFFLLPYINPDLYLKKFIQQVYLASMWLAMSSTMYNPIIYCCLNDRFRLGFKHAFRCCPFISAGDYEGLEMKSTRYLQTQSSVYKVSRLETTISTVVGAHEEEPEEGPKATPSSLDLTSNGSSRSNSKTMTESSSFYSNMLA

[5] = Ratio of Ki for rat NK1 receptor to Ki for human NK1 receptor
[6] = target: T1, Delta-type opioid receptor; assay: Displacement of [3H]-DPDPE from human delta opioid receptor transfected in HN9.10 cells; format: cell-based
[7] = target: Mu-type opioid receptor (Rattus norvegicus) (UniProt P33535); assay: (§3) Agonist activity at rat mu opioid receptor transfected in HN9.10 cells by [35S]GTPgammaS binding assay; format: functional, cell-based; procedure, shortened: as §1
Mu-type opioid receptor (Rattus norvegicus), sequence (P33535 whole entry): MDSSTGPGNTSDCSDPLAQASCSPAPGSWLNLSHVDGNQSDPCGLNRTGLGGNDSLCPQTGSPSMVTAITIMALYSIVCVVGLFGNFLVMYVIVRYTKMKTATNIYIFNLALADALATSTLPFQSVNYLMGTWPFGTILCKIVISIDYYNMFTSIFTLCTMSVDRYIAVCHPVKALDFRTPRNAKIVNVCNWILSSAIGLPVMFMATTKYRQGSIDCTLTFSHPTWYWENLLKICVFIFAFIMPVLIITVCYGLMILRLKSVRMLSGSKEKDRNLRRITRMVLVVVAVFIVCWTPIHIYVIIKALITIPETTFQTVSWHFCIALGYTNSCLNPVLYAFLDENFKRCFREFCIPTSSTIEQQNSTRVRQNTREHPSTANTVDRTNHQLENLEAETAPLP

[8] = target: Delta-type opioid receptor (Mus musculus, UniProt P32300); assay: Agonist activity at delta opioid receptor in mouse vas deferens assessed as inhibition of electrically-stimulated muscle contraction; procedure, shortened: as §2
Delta-type opioid receptor (Mus musculus, UniProt P32300), sequence (P32300 whole entry): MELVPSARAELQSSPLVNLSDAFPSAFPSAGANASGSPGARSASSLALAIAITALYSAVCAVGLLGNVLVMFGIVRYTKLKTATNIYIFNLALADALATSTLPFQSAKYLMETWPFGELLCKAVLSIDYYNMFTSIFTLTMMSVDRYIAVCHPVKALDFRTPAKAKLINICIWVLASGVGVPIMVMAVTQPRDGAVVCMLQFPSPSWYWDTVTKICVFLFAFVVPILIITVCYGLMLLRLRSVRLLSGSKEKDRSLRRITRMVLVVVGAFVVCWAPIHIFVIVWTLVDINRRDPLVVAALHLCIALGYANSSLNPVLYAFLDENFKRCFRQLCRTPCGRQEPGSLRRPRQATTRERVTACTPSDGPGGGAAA

[9] = target: Delta-type opioid receptor (Mus musculus) (UniProt P32300); assay: Agonist activity at delta opioid receptor in mouse vas deferens assessed as inhibition of electrically-stimulated muscle contraction at 1 uM relative to control
Delta-type opioid receptor (Mus musculus), sequence (P32300 whole entry): as above

[10] = target: Mu-type opioid receptor (Cavia porcellus) (UniProt P97266); assay: Agonist activity at mu opioid receptor in guinea pig ileum assessed as inhibition of electrically-stimulated muscle contraction at 1 uM relative to control; format: tissue-based
Mu-type opioid receptor (Cavia porcellus), sequence (P97266 whole entry): as the sequence (P97266 whole entry) above

Mu-type opioid receptor [11] = target: Mu-type opioid receptor (Rattus norvegicus, UniProt P33535); assay: as §3; format: functional, cell-based; procedure, shortened: as §1
Mu-type opioid receptor (Rattus norvegicus, UniProt P33535), sequence (P33535 whole entry): as the sequence (P33535 whole entry) above

Structure (SMILES)	Ke [1] [nM]	Emax [3] [%]	Ki (Substance-P receptor) [nM]	Emax [7] [%]	further results
C[C@@H](NC(=O)[C@@H](N)Cc1ccc(O)cc1)C(=O)NCC(=O)N[C@@H](Cc1c[nH]c2ccccc12)C(=O)OCc1cc(C(F)(F)F)cc(C(F)(F)F)c1 (H-Y[dA]GW-{OBzl(3,5-(CF3)2)})	5	33	15	34	Ratio Ki [2]: 0.16; IC50 (Mu-type opioid receptor [4]): 840 nM; Ratio Ki [5]: 500; Ki [6]: 310 nM
C[C@@H](NC(=O)[C@@H](N)Cc1ccc(O)cc1)C(=O)NCC(=O)N[C@@H](Cc1ccccc1)C(=O)N[C@@H](Cc1c[nH]c2ccccc12)C(=O)OCc1cc(C(F)(F)F)cc(C(F)(F)F)c1 (H-Y[dA]GFW-{OBzl(3,5-(CF3)2)})	38			14	
Cc1cc(O)cc(C)c1C[C@H](N)C(=O)N[C@H](C)C(=O)N[C@@H](Cc1c[nH]c2ccccc12)C(=O)OCc1cc(C(F)(F)F)cc(C(F)(F)F)c1	110				EC50 [3]: 12 nM
C[C@@H](NC(=O)[C@@H](N)Cc1ccc(O)cc1)C(=O)NCC(=O)N[C@@H](Cc1ccc(Cl)cc1)C(=O)NCC(=O)N[C@@H](Cc1c[nH]c2ccccc12)C(=O)OCc1cc(C(F)(F)F)cc(C(F)(F)F)c1 (H-Y[dA]G[Phe(4-Cl)]GW-{OBzl(3,5-(CF3)2)})	30				
C[C@@H](NC(=O)[C@@H](N)Cc1ccc(O)cc1)C(=O)NCC(=O)N[C@@H](Cc1ccccc1)C(=O)NCCC(=O)N[C@@H](Cc1c[nH]c2ccccc12)C(=O)OCc1cc(C(F)(F)F)cc(C(F)(F)F)c1 (H-Y[dA]GF[βAla]W-{OBzl(3,5-(CF3)2)})	250				IC50 [8]: 13 nM
C[C@@H](NC(=O)[C@@H](N)Cc1ccc(O)cc1)C(=O)N[C@@H](Cc1c[nH]c2ccccc12)C(=O)OCc1cc(C(F)(F)F)cc(C(F)(F)F)c1	49	36	2.9	26	inhibition [9]: 5.5%; Ratio Ki [2]: 1.8; inhibition [10]: 3.3%; Ratio Ki [5]: 730; EC50 (Mu-type opioid receptor [11]): 170 nM
C[C@@H](NC(=O)[C@@H](N)Cc1ccc(O)cc1)C(=O)NCC(=O)N[C@@H](Cc1ccc(F)cc1)C(=O)NCC(=O)N[C@@H](Cc1c[nH]c2ccccc12)C(=O)OCc1cc(C(F)(F)F)cc(C(F)(F)F)c1 (H-Y[dA]G[Phe(4-F)]GW-{OBzl(3,5-(CF3)2)})	10				
C[C@@H](NC(=O)[C@@H](N)Cc1ccc(O)cc1)C(=O)NCC(=O)N[C@@H](Cc1ccc(F)cc1)C(=O)OCc1cc(C(F)(F)F)cc(C(F)(F)F)c1	52	78	230	58	EC50 [3]: 6.7 nM; IC50 (Mu-type opioid receptor [4]): 210 nM; IC50 [8]: 180 nM; Ki [6]: 56 nM
CCCC[C@H](NC(=O)[C@H](Cc1ccccc1)NC(=O)CNC(=O)[C@@H](C)NC(=O)[C@@H](N)Cc1ccc(O)cc1)C(=O)N[C@@H](Cc1c[nH]c2ccccc12)C(=O)OCc1cc(C(F)(F)F)cc(C(F)(F)F)c1 (H-Y[dA]GF[Nle]W-{OBzl(3,5-(CF3)2)})	13				
Cc1cc(O)cc(C)c1C[C@H](N)C(=O)N[C@H](C)C(=O)N[C@@H](Cc1c[nH]c2ccccc12)C(=O)NCc1cc(C(F)(F)F)cc(C(F)(F)F)c1	22	50			
